Assay [1] has as its system HL-60. In words: In vitro cell growth inhibitory activity against HL60 cell line. The class given is functional, cell-based. As to conditions: Homo sapiens.
Assay [2] concerns CCRF S-180. In words: In vitro cell growth inhibitory activity against S180 cell line. Format: functional, cell-based. The following applies: Mus musculus.
Assay [3] relates to L1210. In words: In vitro cell growth inhibitory activity against L1210 cell line. Format: functional, cell-based. As to conditions: Mus musculus.
Assay [4] has as its system Mus musculus. In words: Compound was compared with MTX for in vivo activity against mammary adenocarcinoma E0771 infected mice at a dose of 24 mg/kg; T/C Treated to Control. Format: functional. In short, it runs like this:
(§1)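 E0771 mammary adenocarcinoma carried in mice, five mice per test group, with an untreated control group. Dosage is given in mg/kg. Average body weight change (g) and average tumor volume (mm3) were recorded at day 10. T/C is expressed relative to the control group.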

In assay [5] the test system is Mus musculus. In words: Compound was compared with MTX for in vivo activity against mammary adenocarcinoma E0771 infected mice at a dose of 48 mg/kg; T/C Treated to Control. The class given is functional. In short, it runs like this: as §1

Structures are written as SMILES.

By IC50 is commonly meant the midpoint of a concentration-inhibition curve. The low end stands for inhibition by little substance, the high end for a need for much substance. Take `Cc1c(CCc2ccc(C(=O)NC(CCC(=O)O)C(=O)O)c3ccccc23)cnc2nc(N)nc(N)c12` (stereo unspecified): the half-maximal inhibitory concentration (IC50) came out at 9.4 nM in assay [1], 29 nM in assay [2] and 8.8 nM in assay [3].

As a reminder, the T/C is the result in the treated group divided by that in the control group, in per cent. Consider `Nc1nc(N)c2nc(CCc3ccc(C(=O)NC(CCC(=O)O)C(=O)O)c4ccccc34)cnc2n1` (stereo unspecified), for which the values for the IC50 in assay [1], in assay [2] and in assay [3] were 1.1 nM, 1.7 nM and 1.5 nM, respectively. Further, the values for the T/C in assay [4] and in assay [5] were 96% and 52%, respectively.

For `CCc1c(CCc2ccc(C(=O)NC(CCC(=O)O)C(=O)O)c3ccccc23)cnc2nc(N)nc(N)c12` (stereo unspecified), the IC50 worked out at 9.8 nM in assay [1], 29 nM in assay [2] and 9 nM in assay [3].

For the origin of these results see ChEMBL document CHEMBL1129798, “Analogues of 10-deazaaminopterin and 5-alkyl-5,10-dideazaaminopterin with the 4-substituted 1-naphthoyl group in the place of 4-substituted benzoyl” (J Med Chem, 1996).
